In ChEMBL document CHEMBL1157640, “Exploration of inhibitors for diaminopimelate aminotransferase” (Bioorg Med Chem, 2010):
Activity calls are given as the source filed them. The calls are words filed in the database; no cut-off is given here.

Tests used:
[1] = molecular target: LL-diaminopimelate aminotransferase, chloroplastic (Arabidopsis thaliana, UniProt Q93ZN9); test: Inhibition of Arabidopsis thaliana LL-DAP-AT expressed in Escherichia coli by aminobenzaldehyde-based assay
Outline: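 His6-tagged A. thaliana LL-DAP-AT (0.0043 mg/mL final) in 1 mL cuvettes with 100 mM HEPES-KOH pH 7.6, 8.5 mM 2-OG, 7 mM OAB and 2.0 mM LL-DAP. Inhibitor at 5–200 µM final, added in 50 µL DMSO. A440 followed for 200 min, read every 2 min.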

[2] = molecular target: LL-diaminopimelate aminotransferase, chloroplastic (Arabidopsis thaliana) (UniProt Q93ZN9); test: Inhibition of Arabidopsis thaliana LL-DAP-AT expressed in Escherichia coli at 10 uM by aminobenzaldehyde-based assay
LL-diaminopimelate aminotransferase, chloroplastic (Arabidopsis thaliana), sequence (Q93ZN9 whole entry): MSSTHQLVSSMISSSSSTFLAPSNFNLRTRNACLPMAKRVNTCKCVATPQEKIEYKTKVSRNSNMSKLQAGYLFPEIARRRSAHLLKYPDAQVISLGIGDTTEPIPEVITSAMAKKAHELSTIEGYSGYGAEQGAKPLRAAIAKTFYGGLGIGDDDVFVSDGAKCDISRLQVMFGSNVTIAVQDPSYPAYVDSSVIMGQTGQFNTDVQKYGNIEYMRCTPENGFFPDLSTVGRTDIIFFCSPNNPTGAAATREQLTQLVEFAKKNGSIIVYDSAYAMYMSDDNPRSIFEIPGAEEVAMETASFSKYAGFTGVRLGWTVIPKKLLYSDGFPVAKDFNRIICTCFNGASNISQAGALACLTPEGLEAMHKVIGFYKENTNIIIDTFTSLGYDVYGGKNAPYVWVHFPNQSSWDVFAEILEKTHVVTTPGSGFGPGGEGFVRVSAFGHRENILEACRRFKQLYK
Outline: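 Robotic 96-well screen against C-terminal His6-tagged A. thaliana LL-DAP-AT (0.0043 mg/mL final) in 100 mM HEPES-KOH pH 7.6, with 8.5 mM 2-oxoglutarate, 7 mM OAB and 2.0 mM LL-DAP final. Inhibitor 10 µM final in DMSO, assuming MW 500. Absorbance at 440 nm read in triplicate before enzyme addition and after 3 h at room temperature. Activity taken relative to no-inhibitor wells; no-enzyme wells served as blank.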

Salmonella typhimurium = test: Antimicrobial activity against Salmonella Typhimurium ATCC 23564 at <200 ug/mL; format: functional, organism-based; conditions: Salmonella enterica subsp. enterica serovar Typhimurium
Outline: (§1)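 Soft agar overlay (0.75% w/v) seeded with 1% overnight culture of indicator strain, poured over 1.5% w/v solid agar; LB medium for Gram-negative, M17 for Gram-positive. 10 µL of test solution spotted and air-dried, with solvent controls (acetonitrile or methanol). Incubated overnight, 37 °C Gram-negative, 30 °C Gram-positive; scored for growth-inhibition halos.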

Carnobacterium divergens = test: Antimicrobial activity against Carnobacterium divergens LV13 at <200 ug/mL; format: functional, organism-based; outline: as §1
Escherichia coli = test: Antimicrobial activity against Escherichia coli DH5alpha at <200 ug/mL; format: functional, organism-based; outline: as §1
Pseudomonas aeruginosa = test: Antimicrobial activity against Pseudomonas aeruginosa ATCC 15442 at <200 ug/mL; format: functional, organism-based; outline: as §1
Staphylococcus aureus = test: Antimicrobial activity against Staphylococcus aureus ATCC 25923 at <200 ug/mL; format: functional, organism-based; outline: as §1
[3] = molecular target: LL-diaminopimelate aminotransferase, chloroplastic (Arabidopsis thaliana) (UniProt Q93ZN9); test: Inhibition of Arabidopsis thaliana LL-DAP-AT expressed in Escherichia coli assessed as time independent type of inhibition by aminobenzaldehyde-based assay
Outline: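 Enzyme (100 µL) and inhibitor (50 µL) were preincubated for six different times, then added to 850 µL of OAB-coupled substrate buffer. Inhibitor level was chosen from the IC50. A440 recorded as in the IC50 assay, with positive and no-enzyme controls. Time independence was judged by whether percent inhibition changed with preincubation time.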

LL-diaminopimelate aminotransferase, chloroplastic, sequence (Q93ZN9 whole entry): as above

| SMILES | IC50 ([1]; read-out: IC50) [µM] | inhibition [2] [%] | also measured |
| --- | --- | --- | --- |
| COc1ccc(/C=C2\SC(=S)N(N)C2=O)cc1 | 155 | – | – |
| C/C(=N\NC(=O)c1cc(C2CC2)n[nH]1)c1ccc(C)cc1 | > 200 | 14 | – |
| CC(=O)NN1C(=O)/C(=C/c2ccc(Cl)cc2)SC1=S | – | – | IC50 [1]: Not Active |
| NNC(=O)c1cc2ccccc2cc1NS(=O)(=O)c1ccccc1 | 5 | 33 | inhibition (Salmonella typhimurium): inactive; inhibition (Carnobacterium divergens): inactive; inhibition (Escherichia coli): inactive; inhibition (Pseudomonas aeruginosa): inactive; inhibition (Staphylococcus aureus): inactive |
| O=C(Cn1c(/C=C2/C(=O)NC(=O)N(c3cccc(F)c3)C2=O)cc2ccccc21)Nc1ccccc1 | 52 | 18 | – |
| O=C1NC(=S)S/C1=C\c1ccc(Cl)cc1 | > 200 | – | – |
| C=CCN1C(=O)NC(=O)/C(=C/c2ccc(-c3ccc(C(=O)OCC)cc3)o2)C1=O | > 200 | 16 | – |
| COc1ccc(N2C(=O)NC(=O)/C(=C/c3ccc(-c4cccc(Cl)c4)o3)C2=O)cc1 | 42 | 20 | – |
| O=C1NC(=S)N(c2cccc(Br)c2)C(=O)/C1=C\c1ccco1 | > 200 | 17 | – |
| COc1ccccc1N1C(=O)/C(=C\c2cc3ccccc3n2Cc2ccccc2)C(=O)NC1=S | 62 | 20 | – |
| O=C1NC(=S)S/C1=C\c1cccc2ccccc12 | – | – | IC50 [1]: Not Active |
| N/C(=N\[N+](=O)[O-])N/N=C\c1ccc(-c2cccc([N+](=O)[O-])c2)o1 | > 200 | 13 | – |
| O=C(N/N=C/c1ccc(O)cc1O)c1[nH]c2ccc([N+](=O)[O-])cc2c1-c1ccccc1 | 45 | 15 | – |
| NN1C(=O)/C(=C/c2ccccc2)SC1=S | – | – | IC50 [1]: Not Active |
| CCN1C(=O)/C(=C/c2ccc(OC)cc2)SC1=S | > 200 | – | – |
| C=CCN1C(=O)/C(=C2/C(=O)N(S(=O)(=O)c3ccc(OC)cc3)c3ccccc32)SC1=S | 194 | 18 | – |
| C=C(C)COc1ccc2c(c1)oc(=O)c1cc(OC)ccc12 | > 200 | 25 | – |
| COc1ccc(/C=C2\SC(=S)NC2=O)cc1I | 180 | 29 | – |
| Cc1ccsc1/C=C1\SC(=S)N(C(C)c2ccccc2)C1=O (configuration not stated) | 127 | 13 | – |
| O=C(N/N=C/c1ccc(F)cc1)c1cc(-c2ccc3ccccc3c2)n[nH]1 | 161 | 14 | – |
| Cc1ccc(S(=O)(=O)N2C(=O)/C(=C3\SC(=S)NC3=O)c3ccccc32)cc1 | 70 | 25 | – |

| SMILES | IC50 ([1]; read-out: IC50) [µM] | inhibition [2] [%] | also measured |
| --- | --- | --- | --- |
| COc1cc(OC)c(OC)cc1/C=N/n1c(S)nnc1-c1ccc(C)cc1 | > 200 | 18 | – |
| CC(=O)NN1C(=O)/C(=C/c2ccc(-c3ccc([N+](=O)[O-])cc3)o2)SC1=S | 73 | – | – |
| C=CCN1C(=O)/C(=C\c2cc3ccccc3n2C)C(=O)NC1=S | 75 | 35 | – |
| CN1C(=O)/C(=C/c2cc3ccccc3n2CC(=O)O)C(=O)N(c2ccc(Cl)cc2)C1=O | 65 | 14 | – |
| CCOC(=O)C1=C(Nc2ccc(OC)cc2)S/C(=C\c2ccc(N(C)C)cc2)C1=O | > 200 | 22 | – |
| CN(C)c1ccc(/C=C2\SC(=S)NC2=O)cc1 | 127 | – | – |
| CCN1C(=O)/C(=C/c2ccccc2O)SC1=S | > 200 | – | – |
| CC(=O)c1ccc(Nc2nc(-c3cc4ccccc4oc3=O)cs2)cc1 | > 200 | 16 | – |
| C=CCN1C(=O)/C(=C\c2cc3ccccc3n2Cc2ccc([N+](=O)[O-])cc2)C(=O)NC1=S | 69 | 33 | – |
| O=C1NC(=S)S/C1=C\c1ccccc1O | > 200 | – | – |
| Cc1nc(C)c(C(=O)/C=C2/Nc3ccccc3NC2=O)s1 | 56 | 18 | – |
| Cc1ccsc1/C=C1\SC(=S)N(CC2CCCO2)C1=O (configuration not stated) | > 200 | 14 | – |
| CCOC(=O)C1=C(Nc2ccc([N+](=O)[O-])cc2)S/C(=C\c2ccc(N(C)C)cc2)C1=O | 141 | 19 | – |
| Cc1c(C(=O)NC(=S)Nc2ccc3oc(-c4ccccc4Cl)nc3c2)oc2ccccc12 | 83 | 19 | – |
| O=C1NC(=S)S/C1=C\c1ccccc1[N+](=O)[O-] | – | – | IC50 [1]: Not Active |
| Cc1ccc(NC(=O)/C(C#N)=C/c2ccc(N(C)C)o2)cc1C | > 200 | 14 | – |
| COc1ccc(/C=C2\SC(=S)NC2=O)cc1 | 142 | – | – |
| Cc1ccc(N2C(=O)/C(=C\c3cc4ccccc4n3CC(=O)O)C(=O)N(C)C2=O)cc1 | 37 | 17 | – |
| COc1ccc(OC)c(Nc2nc3ccccc3nc2NS(=O)(=O)c2cccc([N+](=O)[O-])c2)c1 | 153 | 13 | – |
| N=C1NC(=O)/C(=C/c2ccc(-c3ccc([N+](=O)[O-])cc3Br)o2)S1 | 85 | 13 | – |
| COc1ccc(C=C2C(=O)NC(=S)NC2=O)cc1OCc1ccccc1Cl | 121 | 48 | – |

| SMILES | IC50 ([1]; read-out: IC50) [µM] | inhibition [2] [%] | also measured |
| --- | --- | --- | --- |
| O=C1OC(c2ccccc2Cl)=N/C1=C/c1ccc(OC(=O)c2ccccc2Cl)c(O)c1 | 81 | 30 | – |
| O=C1/C(=C/c2cn(-c3ccccc3)nc2-c2cccs2)SC(=S)N1C1CCS(=O)(=O)C1 (configuration not stated) | 117 | 13 | – |
| O/C(=C\c1nc2ccccc2nc1O)c1cccs1 | 31 | 15 | – |
| CCN1C(=O)/C(=C/c2cc(Cc3ccccc3Cl)ccc2O)SC1=S | 46 | 13 | inhibition [3]: Active |
| COc1ccc(/C=C2\SC(=S)N(NC(C)=O)C2=O)cc1 | > 200 | – | – |
| Cc1[nH]n(-c2ccccc2)c(=O)c1C=C1C(=O)N(C)C(=O)N(C)C1=O | 45 | 20 | inhibition [3]: Active |
| CCN1C(=O)/C(=C/c2ccccc2)SC1=S | > 200 | – | – |
| CCN1C(=O)/C(=C/c2cccc3ccccc23)SC1=S | 200 | – | – |
| NN1C(=O)/C(=C/c2ccc(Cl)cc2)SC1=S | – | – | IC50 [1]: Not Active |
| CN1C(=O)C(=Cc2cccn2-c2cccc([N+](=O)[O-])c2)C(=O)N(C)C1=O | > 200 | 13 | – |
| CC(=O)NN1C(=O)/C(=C/c2ccc(Br)o2)SC1=S | 41 | 13 | inhibition [3]: Active |
| CC(=O)/N=C1\NC(=O)/C(=C/c2ccc(-c3ccc([N+](=O)[O-])cc3)o2)S1 | 78 | 52 | – |
| CC(=O)NN1C(=O)/C(=C/c2ccccc2)SC1=S | – | – | IC50 [1]: Not Active |
| Cc1ccc(C2=NC(=O)/C(=C/c3cc4c(cc3Br)OCO4)S2)cc1 | 130 | 13 | – |
| Cc1ccc(OCCn2c(C=C3C(=O)NC(=O)NC3=O)cc3ccccc32)cc1C | 99 | 28 | – |
| COc1cc(-c2nnc(SCC(=O)c3ccc(F)cc3)n2-c2ccccc2)cc(OC)c1OC | > 200 | 14 | – |
| CCN1C(=O)/C(=C/c2ccc(Cl)cc2)SC1=S | 200 | – | – |
| COc1ccc(/C=C2/C=C(c3ccccc3)OC2=O)c(OC)c1 | 159 | 14 | – |
| Cc1ccc(N2C(=O)/C(=C\c3cc4ccccc4[nH]3)C(=O)NC2=S)cc1 | 164 | 16 | – |
